Data on 20 molecules can be found in ChEMBL document CHEMBL3860025, “Antiproliferative and Anti-inflammatory Withanolides from Physalis angulata” (J Nat Prod, 2016).

The structures appear in SMILES notation. A value given as a limit tells only on which side of the number the result lay.

Experiment [1] is described as follows: Antiproliferative activity against human 22Rv1 cells assessed as inhibition of cell viability after 48 hrs by MTT reduction assay. Type of experiment: functional, cell-based, CWR22R. The settings on record: 22Rv1, 48 h. The procedure, abridged:
(§1)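 Cells grown in RPMI-1640 or EMEM with 10% FBS at 37 °C under 5% CO2. Seeded at 1 × 10^4 cells/well for 12 h, then exposed to a range of compound concentrations for 48 h. Viability read by MTT reduction. 5-Fluorouracil was the positive control. Each assay was repeated three times, and IC50 reported as mean ± SD.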
A general note: Formazan colour is commonly taken as a measure of viable cells.

Experiment [2] can be described thus: Antiproliferative activity against human A375-S2 cells assessed as inhibition of cell viability after 48 hrs by MTT reduction assay. Type of experiment: functional, cell-based. The conditions noted are these: A375-S2, 48 h. The gist of the method:
as §1

The nature of experiment [3]: Antiproliferative activity against human 786-0 cells assessed as inhibition of cell viability after 48 hrs by MTT reduction assay. The conditions noted are these: 786-0, 48 h. Type of experiment: functional, cell-based. The gist of the method:
as §1

A short description of experiment [4]: Antiproliferative activity against human C4-2B cells assessed as inhibition of cell viability after 48 hrs by MTT reduction assay. Type of experiment: functional, cell-based. The settings on record: LNCaP C4-2B. The gist of the method:
as §1

Experiment [5] in a line: Antiproliferative activity against human ACHN cells assessed as inhibition of cell viability after 48 hrs by MTT reduction assay. The experiment is classed as functional, cell-based. The gist of the method:
as §1

Experiment [6] can be described thus: Antiinflammatory activity in mouse RAW264.7 cells assessed as inhibition of LPS-induced nitric oxide production after 24 hrs by Griess assay. Type of experiment: functional, cell-based. The conditions noted are these: RAW264.7, 24 h. The procedure, abridged:
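RAW 264.7 macrophages seeded at 1 × 10^6 cells/well, then incubated 24 h at 37 °C with LPS (1 μg/mL), with or without test compounds. NO measured by Griess reagent (0.1% N-(1-naphthyl)ethylenediamine plus 1% sulfanilamide in 5% H3PO4), absorbance at 540 nm. NO concentration and inhibition rate calculated from a standard curve. Hydrocortisone served as positive control.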
Background: Nitrite, measured by Griess reagent, commonly stands in for NO production.

Experiment [7] can be described thus: Antiproliferative activity against human A498 cells assessed as inhibition of cell viability after 48 hrs by MTT reduction assay. The settings on record: A498, 48 h. The experiment is classed as functional, cell-based. The gist of the method: as §1

In general, IC50 refers to the concentration at which inhibition is half-maximal. As for `CC(=O)O[C@H]1C[C@H]([C@H](C)[C@H]2CC(C)=C(C)C(=O)O2)[C@@]2(C)CC[C@H]3[C@@H](C[C@@H](O)[C@@]4(O)CC=CC(=O)[C@]34C)[C@H]12`, the IC50 in experiment [1] was 11.6 µM; in experiment [2], more than 10 µM; in experiment [3], more than 10 µM; in experiment [4], more than 10 µM; in experiment [5] it was more than 10 µM; in experiment [6] it was 17.6 µM. Also, the half-inhibitory concentration (IC50) in experiment [7] was more than 10 µM.
For `CC1=C(C)C(=O)O[C@@H]([C@@H](C)[C@]23O[C@H]2[C@H](O)[C@]2(O)[C@@H]4C[C@@H](O)[C@@]5(O)CC=CC(=O)[C@]5(C)[C@H]4CC[C@@]23C)C1`, the 50% inhibitory concentration (IC50) in experiment [1] is more than 10 µM; in experiment [2], more than 10 µM; in experiment [3] it was more than 10 µM; in experiment [4], more than 10 µM; in experiment [5], more than 10 µM; in experiment [6], more than 100 µM. In addition, the IC50 in experiment [7] was more than 10 µM.
For the molecule `CC(=O)O[C@H]1C=C([C@H](C)[C@H]2CC(C)=C(C)C(=O)O2)[C@@]2(C)CC[C@H]3[C@@H](C[C@H](O)[C@]4(O)CC=CC(=O)[C@]34C)[C@@]12O`, the half-maximal inhibitory concentration (IC50) in experiment [1] is more than 10 µM; in experiment [2], more than 10 µM; in experiment [3], more than 10 µM; in experiment [4], more than 10 µM; in experiment [5], more than 10 µM; in experiment [6], 11.6 µM. The half-maximal inhibitory concentration (IC50) in experiment [7] was more than 10 µM.
With `CC(=O)O[C@H]1C=C([C@H](C)[C@H]2CC(C)=C(C)C(=O)O2)[C@@]2(C)CC[C@H]3[C@@H](C[C@H]4O[C@]45CC=CC(=O)[C@]35C)[C@]12O`, the 50% inhibitory concentration (IC50) in experiment [1] was 0.63 µM; in experiment [2], 3.39 µM; in experiment [3], 0.66 µM; in experiment [4], 0.18 µM; in experiment [5], 1.08 µM; in experiment [6] it was 3.02 µM. Besides, the IC50 in experiment [7] came to 0.66 µM.
As to `CO[C@]12CC=CC(=O)[C@]1(C)[C@H]1CC[C@@]3(C)[C@@](O)([C@@H]1C[C@H]2O)[C@@H](OC(C)=O)[C@@H]1O[C@@]13[C@H](C)[C@H]1CC(C)=C(C)C(=O)O1`, the IC50 in experiment [1] is more than 10 µM; in experiment [2], more than 10 µM; in experiment [3] it was more than 10 µM; in experiment [4], more than 10 µM; in experiment [5], more than 10 µM; in experiment [6], 6.36 µM. Moreover, the IC50 in experiment [7] is more than 10 µM.
With `CC(=O)O[C@H]1C=C([C@H](C)[C@H]2CC(C)=C(C)C(=O)O2)[C@@]2(C)CC[C@H]3[C@@H](C[C@@H](O)[C@@]4(Cl)CC=CC(=O)[C@]34C)[C@]12O`, the half-inhibitory concentration (IC50) is 0.48 µM in experiment [1]; 3.37 µM in experiment [2]; 0.42 µM in experiment [3]; 0.51 µM in experiment [4]; 4.8 µM in experiment [5]; 3.38 µM in experiment [6]. In experiment [7], the half-inhibitory concentration (IC50) is 0.42 µM.
As to `CC1=C(C)C(=O)O[C@@H]([C@@H](C)C2=C[C@@H]3OC(C)(C)O[C@@]34[C@@H]3C[C@@H](O)[C@@]5(O)CC=CC(=O)[C@]5(C)[C@H]3CC[C@]24C)C1`, the IC50 is more than 10 µM in experiment [1]; more than 10 µM in experiment [2]; more than 10 µM in experiment [3]; more than 10 µM in experiment [4]; more than 10 µM in experiment [5]; 55.9 µM in experiment [6]. In addition, the 50% inhibitory concentration (IC50) in experiment [7] is more than 10 µM.
In the case of `CC(=O)O[C@H]1C[C@H]([C@H](C)[C@H]2CC(C)=C(C)C(=O)O2)[C@@]2(C)CC[C@H]3[C@@H](C[C@H]4O[C@]45CC=CC(=O)[C@]35C)[C@@]12O`, the IC50 in experiment [1] is 0.9 µM; in experiment [2], 7.43 µM; in experiment [3], 0.39 µM; in experiment [4] it was 0.49 µM; in experiment [5] it was 0.73 µM; in experiment [6], 1.36 µM. For the same molecule, the IC50 in experiment [7] was found to be 0.71 µM.
Take `CC1=C(CO)C[C@H]([C@]2(C)OC(=O)[C@]34[C@H](O)C[C@H]5[C@@H](CC=C6CC=CC(=O)[C@@]65C)[C@]3(O)[C@H](O)C[C@H]24)OC1=O`: the half-inhibitory concentration (IC50) in experiment [1] was more than 10 µM; in experiment [2] it was more than 10 µM; in experiment [3], more than 10 µM; in experiment [4], more than 10 µM; in experiment [5], more than 10 µM; in experiment [6] it was 17.5 µM. Besides, the half-maximal inhibitory concentration (IC50) in experiment [7] is more than 10 µM.
For the molecule `CC1=C(C)C(=O)O[C@@H]([C@@H](C)C2=C[C@@H]3O[C@@H](C)O[C@@]34[C@@H]3C[C@@H](O)[C@@]5(O)CC=CC(=O)[C@]5(C)[C@H]3CC[C@]24C)C1`, the half-inhibitory concentration (IC50) in experiment [1] is more than 10 µM; in experiment [2] it was more than 10 µM; in experiment [3] it was more than 10 µM; in experiment [4], more than 10 µM; in experiment [5] it was more than 10 µM; in experiment [6], 11.2 µM. The IC50 in experiment [7] is more than 10 µM.
As to `CC(=O)O[C@H]1[C@@H]2O[C@]2([C@H](C)[C@H]2CC(C)=C(C)C(=O)O2)[C@@]2(C)CC[C@H]3[C@@H](C[C@@H](O)[C@@]4(O)CC=CC(=O)[C@]34C)[C@@]12O`, the concentration for half-maximal inhibition (IC50) in experiment [1] was more than 10 µM; in experiment [2], more than 10 µM; in experiment [3] it was more than 10 µM; in experiment [4], more than 10 µM; in experiment [5] it was more than 10 µM; in experiment [6] it was 59.5 µM. The IC50 in experiment [7] is more than 10 µM.
As to `CO[C@]12CC=CC(=O)[C@]1(C)[C@H]1CC[C@]3(C)C([C@H](C)[C@H]4CC(C)=C(C)C(=O)O4)=C[C@H](OC(C)=O)[C@]3(O)[C@@H]1C[C@H]2O`, the 50% inhibitory concentration (IC50) in experiment [1] was more than 10 µM; in experiment [2] it was more than 10 µM; in experiment [3], more than 10 µM; in experiment [4], more than 10 µM; in experiment [5] it was more than 10 µM; in experiment [6] it was 44.6 µM. The IC50 in experiment [7] is more than 10 µM.
`CO[C@]12CC=CC(=O)[C@]1(C)[C@H]1CC[C@@]3(C)[C@](O)([C@@H](OC(C)=O)C[C@@]3(O)[C@H](C)[C@H]3CC(C)=C(C)C(=O)O3)[C@@H]1C[C@H]2O`: the IC50 in experiment [1] is more than 10 µM; in experiment [2], more than 10 µM; in experiment [3], more than 10 µM; in experiment [4], more than 10 µM; in experiment [5], more than 10 µM; in experiment [6], 3.53 µM. Further, in experiment [7], the 50% inhibitory concentration (IC50) was more than 10 µM.
Turning to `CC(=O)O[C@H]1C[C@H]([C@H](C)[C@H]2CC(C)=C(C)C(=O)O2)[C@@]2(C)CC[C@H]3[C@@H](C[C@@H](O)[C@@]4(O)CC=CC(=O)[C@]34C)[C@@]12O`, the IC50 in experiment [1] is more than 10 µM; in experiment [2], more than 10 µM; in experiment [3] it was more than 10 µM; in experiment [4] it was more than 10 µM; in experiment [5], more than 10 µM; in experiment [6], 43.8 µM. In experiment [7], the half-inhibitory concentration (IC50) was more than 10 µM.
As to `CC(=O)O[C@H]1C=C([C@H](C)[C@H]2CC(C)=C(C)C(=O)O2)[C@@]2(C)CC[C@H]3[C@@H](C[C@@H](O)[C@@]4(O)C[C@@H](O)CC(=O)[C@]34C)[C@@]12O`, the IC50 in experiment [1] was more than 10 µM; in experiment [2], more than 10 µM; in experiment [3] it was more than 10 µM; in experiment [4], more than 10 µM; in experiment [5] it was more than 10 µM; in experiment [6], more than 100 µM. Moreover, the IC50 in experiment [7] is more than 10 µM.
With `CC(=O)O[C@H]1C[C@@](O)([C@H](C)[C@H]2CC(C)=C(C)C(=O)O2)[C@@]2(C)CC[C@H]3[C@@H](C[C@H]4O[C@]45CC=CC(=O)[C@]35C)[C@@]12O`, the IC50 in experiment [1] was found to be 2.38 µM; in experiment [2], 3.85 µM; in experiment [3] it was 0.52 µM; in experiment [4], 0.27 µM; in experiment [5], 0.4 µM; in experiment [6], 3.42 µM. The IC50 in experiment [7] was 0.53 µM.
Consider `CC(=O)O[C@H]1[C@@H]2O[C@]2([C@H](C)[C@H]2CC(C)=C(C)C(=O)O2)[C@@]2(C)CC[C@H]3[C@@H](C[C@H]4O[C@]45CC=CC(=O)[C@]35C)[C@@]12O`, for which the 50% inhibitory concentration (IC50) in experiment [1] is more than 10 µM; in experiment [2], more than 10 µM; in experiment [3], more than 10 µM; in experiment [4] it was more than 10 µM; in experiment [5], more than 10 µM; in experiment [6], 2.54 µM. In addition, the IC50 in experiment [7] is more than 10 µM.
Turning to `CO[C@H]1CC(=O)[C@]2(C)[C@H]3CC[C@]4(C)C([C@H](C)[C@H]5CC(C)=C(C)C(=O)O5)=C[C@H](OC(C)=O)[C@@]4(O)[C@@H]3C[C@H]3O[C@]32C1`, the half-maximal inhibitory concentration (IC50) in experiment [1] was 2.23 µM; in experiment [2], more than 10 µM; in experiment [3], 2.43 µM; in experiment [4], 1.15 µM; in experiment [5], 7.5 µM; in experiment [6], 5.56 µM. The IC50 in experiment [7] worked out at 4.7 µM.
For the molecule `CC(=O)O[C@H]1C[C@@](O)([C@H](C)[C@H]2CC(C)=C(C)C(=O)O2)[C@@]2(C)CC[C@H]3[C@@H](C[C@@H](O)[C@@]4(O)CC=CC(=O)[C@]34C)[C@@]12O`, the IC50 is more than 10 µM in experiment [1]; more than 10 µM in experiment [2]; more than 10 µM in experiment [3]; more than 10 µM in experiment [4]; more than 10 µM in experiment [5]; more than 100 µM in experiment [6]. Moreover, the IC50 in experiment [7] was more than 10 µM.
On to `O=c1[nH]cc(F)c(=O)[nH]1` [FLUOROURACIL], for which the half-maximal inhibitory concentration (IC50) is 3.83 µM in experiment [1]; 1.91 µM in experiment [2]; more than 10 µM in experiment [3]; 5.64 µM in experiment [4]; 2.73 µM in experiment [5]; 8.83 µM in experiment [7].
